The species entered for assay [1] is Canis familiaris. The assay can be described thus: Compound was evaluated for abolition of ventricular tachycardia (Number/total);+ = slight degree. In kind it is functional, organism-based. To be noted: Canis lupus familiaris; Cardiac ventricle. The procedure, abridged: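 Dogs with 24-h myocardial infarction, anesthetized with 30 mg/kg iv sodium pentobarbital and given a left thoracotomy. Sustained ventricular tachycardia induced by three paced ventricular beats at 240–390/min. Compound given iv as a bolus in 50% ethanol. Pacing induction attempts repeated after dosing, up to 420/min. Abolition scored as number of dogs/total, with mean arterial pressure monitored.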

The species entered for assay [2] is Canis familiaris. The assay can be described thus: Increase in mean blood pressure on Ventricular Tachycardia (VT); (SL-Slight). The assay is classed as functional, Canis lupus familiaris. The procedure, abridged:
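Pentobarbital-anesthetized dogs with infarction, given the drug intravenously. Mean arterial blood pressure was monitored continuously during ventricular tachycardia induced by three paced ventricular beats.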

For assay [3], the species on record is Canis familiaris. The assay can be described thus: Effect of compound on myocardial conduction abnormal; +++ = marked decrease. In kind it is functional, organism-based. The conditions noted are these: Canis lupus familiaris; Myocardium. The procedure, abridged:
(§1)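 Pentobarbital-anesthetized dogs (30 mg/kg iv) with 24-h myocardial infarction, heart exposed by left thoracotomy. Recordings: lead II ECG, His bundle electrogram, and endocardial and epicardial electrodes over the infarct (abnormal tissue) plus a noninfarcted posterior epicardial reference (normal tissue). Atrial pacing from 180/min up to second-degree A-V block, before and after iv drug. Read-outs: intra-atrial, A-V nodal, His-Purkinje and ventricular conduction.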

For assay [4], the species on record is Canis familiaris. The assay can be described thus: Effect of compound on myocardial conduction normal (A-V, I-V); […]. In kind it is functional, organism-based. The conditions noted are these: Canis lupus familiaris; Myocardium. The procedure, abridged: as §1
For assay [5], the species on record is Canis familiaris. In words: Effect of compound on rate of induced ventricular tachycardia (VT) in dog. In kind it is functional, Canis lupus familiaris, Cardiac ventricle. The procedure, abridged:
(§2)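 Dogs with 24-h myocardial infarction under iv sodium pentobarbital (30 mg/kg), six per agent. Drug given as an iv bolus in 50% ethanol at 3 and 6 mg/kg; the reference agent was given iv at 2, 4 and 6 mg/kg. Sustained VT was induced by three paced ventricular beats at 240–390/min, with pacing retried up to 420/min after dosing. Read-outs were VT rate, abolition count and continuous mean arterial pressure.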

The species entered for assay [6] is Canis familiaris. The assay can be described thus: Compound was tested for mean blood pressure on induced Ventricular Tachycardia (VT). The assay is classed as functional, Canis lupus familiaris. The procedure, abridged:
as §2

Assay [7] in a line: Compound was evaluated for abolition of ventricular tachycardia (Number/total); 0/6. In kind it is functional, tissue-based. The conditions noted are these: Cardiac ventricle.
Assay [8] is filed under the species Canis familiaris. The assay can be described thus: Compound was evaluated for abolition of ventricular tachycardia (Number/total); + = slight degree. The assay is classed as functional, organism-based. The conditions noted are these: Canis lupus familiaris; Cardiac ventricle.
The species named for assay [9] is Canis familiaris. The assay can be described thus: Effect of compound on myocardial conduction abnormal; No change. The assay is classed as functional, organism-based. To be noted: Canis lupus familiaris; Myocardium.
The species entered for assay [10] is Canis familiaris. In words: Effect of compound on myocardial conduction normal (A-V, I-V); No change. The assay is classed as functional, organism-based. To be noted: Canis lupus familiaris; Myocardium.
The species named for assay [11] is Canis familiaris. The assay can be described thus: Effect of compound on myocardial conduction abnormal; ++ = moderate decrease. In kind it is functional, organism-based. The conditions noted are these: Canis lupus familiaris; Myocardium.

The source made the active and inactive calls. The calls are words filed in the database; no cut-off is given here.

In the case of `OC1(c2ccccc2)C2CSCC1CN(Cc1ccccc1)C2.[O-][Cl+3]([O-])([O-])O` (stereo not given), the Abolition result in assay [1] is on record as “slight degree”. The Mean blood pressure in assay [2] is less than 10%. Moreover, the Effect entry in assay [3] and in assay [4] was “marked decrease” each time.

Consider `CCN(CC)CC(=O)Nc1c(C)cccc1C` [LIDOCAINE], for which the Rate in assay [5] was 315. This molecule also returned a Mean blood pressure in assay [6] of 95 mmHg. Further, the Ratio result in assay [7] is “inactive”.

`[O-][Cl+3]([O-])([O-])O.c1ccc(CN2CC3CSCC(C3)C2)cc1` showed a Rate in [5] of 250. In assay [6], the Mean blood pressure is 112 mmHg.

The molecule `O=C1C2CSCC1CN(Cc1ccccc1)C2.[O-][Cl+3]([O-])([O-])O` came in with a Mean blood pressure in assay [2] of 15%.

Turning to `O=C1C2CSCC1CN(Cc1ccccc1)C2` [listing 1 of 2 here], the Abolition entry in [8] is on record as “slight degree”. In addition, the “Change in myocardial conduction” value in [9] and in assay [10] was “inactive” throughout. Also, the Effect entry in assay [11] was “moderate decrease”.

In [2], `O=C1C2CSCC1CN(Cc1ccccc1)C2` [listing 2 of 2 here] yielded a Mean blood pressure of less than 10%.

The values above are taken from ChEMBL document CHEMBL1122668, “Synthesis, conformational analysis, and antiarrhythmic properties of 7-benzyl-3-thia-7-azabicyclo[3.3.1]nonan-9-one, 7-benzyl-3-thia-7-azabicyclo[3.3.1]nonane hydroperchlorate, and 7-benzyl-9-phenyl-3-thia-7-azabicyclo[3.3.1]nonan-9-ol hydroperchlorate and derivatives: single-crystal X-ray …” (1984).
